Source: ChEMBL document CHEMBL1765047, “Synthesis and in vivo evaluation of (S)-6-(4-fluorophenoxy)-3-((1-[11C]methylpiperidin-3-yl)methyl)-2-o-tolylquinazolin-4(3H)-one, a potential PET tracer for growth hormone secretagogue receptor (GHSR)” (Bioorg Med Chem, 2011)

Tests used:
Cerebellum [1] = assay: Drug uptake in CD1 mouse cerebellum at 0.1 mCi, iv after 90 mins by gamma scintillation counting; format: ADME, organism-based; details: in vivo, 1.5 h
Procedure, shortened: (§1)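 Baseline regional brain study in male CD1 mice (23-28 g) injected via tail vein with 0.1 mCi tracer in 0.2 mL saline (~4000 mCi/μmol). Killed at 10, 30, 60 or 90 min; brain regions dissected on ice, weighed and gamma-counted with injectate standards. Reported as %ID/g tissue, mean ± SD, n=3.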

Heart [2] = assay: Drug uptake in CD1 mouse heart at 0.1 mCi, iv after 30 mins by gamma scintillation counting; format: ADME, organism-based; details: in vivo, 0.5 h
Procedure, shortened: (§2)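 Baseline whole-body distribution in male CD1 mice (23-28 g). Tracer 0.1 mCi in 0.2 mL saline (~4000 mCi/μmol) into lateral tail vein. Cervical dislocation at 10, 30 or 90 min; organs dissected on ice, weighed, gamma-counted alongside injectate aliquots as standards. Reported as %ID/g tissue, mean ± SD, n=5.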

Hypothalamus [3] = assay: Drug uptake in CD1 mouse hypothalamus at 0.1 mCi, iv after 10 mins by gamma scintillation counting; format: ADME, organism-based; details: in vivo; procedure, shortened: as §1
Liver [4] = assay: Drug uptake in CD1 mouse liver at 0.1 mCi, iv after 30 mins by gamma scintillation counting; format: ADME, organism-based; details: in vivo, 0.5 h; procedure, shortened: as §2
Cortex [5] = assay: Drug uptake in CD1 mouse cortex at 0.1 mCi, iv after 60 mins by gamma scintillation counting; format: ADME, organism-based; details: in vivo, 1 h; procedure, shortened: as §1
Hippocampus [6] = assay: Drug uptake in CD1 mouse hippocampus at 0.1 mCi, iv after 90 mins by gamma scintillation counting; format: ADME, organism-based; details: in vivo, 1.5 h; procedure, shortened: as §1
[7] = Drug uptake in CD1 mouse adrenal at 0.1 mCi, iv after 90 mins in presence of (S)-6-(4-Fluorophenoxy)-3-(piperidin-3-ylmethyl)-2-o-tolylquinazolin-4(3H)-one; format: ADME, organism-based, Adrenal gland; details: in vivo, 1.5 h
Procedure, shortened: (§3)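 Blockade arm: male CD1 mice (23-28 g) given 1 mg/kg blocker s.c. in saline/alcohol 9:1, or vehicle alone, 15 min before tail-vein tracer (0.1 mCi in 0.2 mL saline, ~4000 mCi/μmol). Killed by cervical dislocation at 90 min; organs dissected on ice, weighed, gamma-counted against injectate standards; %ID/g tissue, mean ± SD, n=5.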

Cortex [8] = assay: Drug uptake in CD1 mouse cortex at 0.1 mCi, iv after 10 mins by gamma scintillation counting; format: ADME, organism-based; details: in vivo; procedure, shortened: as §1
Muscle tissue [9] = assay: Drug uptake in CD1 mouse muscle at 0.1 mCi, iv after 10 mins by gamma scintillation counting; format: ADME, organism-based; details: in vivo; procedure, shortened: as §2
Cerebellum [10] = assay: Drug uptake in CD1 mouse cerebellum at 0.1 mCi, iv after 60 mins by gamma scintillation counting; format: ADME, organism-based; details: in vivo, 1 h; procedure, shortened: as §1
Liver [11] = assay: Drug uptake in CD1 mouse liver at 0.1 mCi, iv after 10 mins by gamma scintillation counting; format: ADME, organism-based; details: in vivo; procedure, shortened: as §2
Cortex [12] = assay: Drug uptake in CD1 mouse cortex at 0.1 mCi, iv after 90 mins by gamma scintillation counting; format: ADME, organism-based; details: in vivo, 1.5 h; procedure, shortened: as §1
[13] = Drug uptake in CD1 mouse testis at 0.1 mCi, iv after 30 mins by gamma scintillation counting; format: ADME, organism-based; details: in vivo, 0.5 h; procedure, shortened: as §2
Heart [14] = assay: Drug uptake in CD1 mouse heart at 0.1 mCi, iv after 90 mins by gamma scintillation counting; format: ADME, organism-based; details: in vivo, 1.5 h; procedure, shortened: as §2
Hippocampus [15] = assay: Drug uptake in CD1 mouse hippocampus at 0.1 mCi, iv after 60 mins by gamma scintillation counting; format: ADME, organism-based; details: in vivo, 1 h; procedure, shortened: as §1
[16] = Drug uptake in CD1 mouse testis at 0.1 mCi, iv after 90 mins by gamma scintillation counting; format: ADME, organism-based; details: in vivo, 1.5 h; procedure, shortened: as §2
Muscle tissue [17] = assay: Drug uptake in CD1 mouse muscle at 0.1 mCi, iv after 90 mins by gamma scintillation counting; format: ADME, organism-based; details: in vivo, 1.5 h; procedure, shortened: as §2
Hypothalamus [18] = assay: Drug uptake in CD1 mouse hypothalamus at 0.1 mCi, iv after 90 mins by gamma scintillation counting; format: ADME, organism-based; details: in vivo, 1.5 h; procedure, shortened: as §1
Lung [19] = assay: Drug uptake in CD1 mouse lung at 0.1 mCi, iv after 90 mins by gamma scintillation counting; format: ADME, organism-based; details: in vivo, 1.5 h; procedure, shortened: as §2
Hippocampus [20] = assay: Drug uptake in CD1 mouse hippocampus at 0.1 mCi, iv after 30 mins by gamma scintillation counting; format: ADME, organism-based; details: in vivo, 0.5 h; procedure, shortened: as §1
Lung [21] = assay: Drug uptake in CD1 mouse lung at 0.1 mCi, iv after 90 mins in presence of (S)-6-(4-Fluorophenoxy)-3-(piperidin-3-ylmethyl)-2-o-tolylquinazolin-4(3H)-one; format: ADME, organism-based; details: in vivo, 1.5 h; procedure, shortened: as §3
Muscle tissue [22] = assay: Drug uptake in CD1 mouse muscle at 0.1 mCi, iv after 30 mins by gamma scintillation counting; format: ADME, organism-based; details: in vivo, 0.5 h; procedure, shortened: as §2
Lung [23] = assay: Drug uptake in CD1 mouse lung at 0.1 mCi, iv after 10 mins by gamma scintillation counting; format: ADME, organism-based; details: in vivo; procedure, shortened: as §2
[24] = Drug uptake in CD1 mouse testis at 0.1 mCi, iv after 90 mins in presence of (S)-6-(4-Fluorophenoxy)-3-(piperidin-3-ylmethyl)-2-o-tolylquinazolin-4(3H)-one; format: ADME, organism-based; details: in vivo, 1.5 h; procedure, shortened: as §3
[25] = Drug uptake in CD1 mouse testis at 0.1 mCi, iv after 10 mins by gamma scintillation counting; format: ADME, organism-based; details: in vivo; procedure, shortened: as §2

## Cc1ccccc1-c1nc2ccc(Oc3ccc(F)cc3)cc2c(=O)n1C[C@H]1CCCN([11CH3])C1
Cerebellum [1]
  Drug uptake: 0.59 % ID/g
Heart [2]
  Drug uptake: 3.91 % ID/g
Hypothalamus [3]
  Drug uptake: 0.56 % ID/g
Liver [4]
  Drug uptake: 14.6 % ID/g
Cortex [5]
  Drug uptake: 0.65 % ID/g
Hippocampus [6]
  Drug uptake: 0.65 % ID/g
[7]
  Drug uptake: 10.02 % ID/g
Cortex [8]
  Drug uptake: 0.63 % ID/g
Muscle tissue [9]
  Drug uptake: 3.79 % ID/g
Cerebellum [10]
  Drug uptake: 0.59 % ID/g
Liver [11]
  Drug uptake: 18.63 % ID/g
Cortex [12]
  Drug uptake: 0.66 % ID/g
[13]
  Drug uptake: 1.39 % ID/g
Heart [14]
  Drug uptake: 2.94 % ID/g
Hippocampus [15]
  Drug uptake: 0.71 % ID/g
[16]
  Drug uptake: 1.96 % ID/g
Muscle tissue [17]
  Drug uptake: 2.09 % ID/g
Hypothalamus [18]
  Drug uptake: 0.86 % ID/g
Lung [19]
  Drug uptake: 14.74 % ID/g
Hippocampus [20]
  Drug uptake: 0.59 % ID/g
Lung [21]
  Drug uptake: 16.28 % ID/g
Muscle tissue [22]
  Drug uptake: 3.02 % ID/g
Lung [23]
  Drug uptake: 26.44 % ID/g
[24]
  Drug uptake: 2.25 % ID/g
[25]
  Drug uptake: 1.07 % ID/g
